Eleven compounds from ChEMBL document CHEMBL1141492, “Potent, exceptionally selective, orally bioavailable inhibitors of TNF-alpha Converting Enzyme (TACE): novel 2-substituted-1H-benzo[d]imidazol-1-yl)methyl)benzamide P1' substituents” (Bioorg Med Chem Lett, 2008) can be followed below.

Data set [1] addresses Disintegrin and metalloproteinase domain-containing protein 17 (Sus scrofa, UniProt O77636). The data set can be described thus: Inhibition of semi purified pig TACE.
Data set [2] in a line: Apparent permeability across human Caco-2 cells. It counts as ADME, cell-based. Put shortly:
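Apparent permeability measured across Caco-2 cell monolayers in the apical-to-basolateral (A→B) direction.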
For orientation: Caco-2 monolayers are a common model of the intestinal barrier.

The subject of data set [3] is Blood. The data set is described as follows: Reduction of LPS-induced TNFalpha in human whole blood. It counts as functional, tissue-based. Put shortly: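 LPS-induced TNF-α production in human whole blood; suppression of TNF-α measured.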
Data set [4] addresses T1, Interstitial collagenase (Homo sapiens, UniProt P03956).
T1 sequence (P03956 whole entry): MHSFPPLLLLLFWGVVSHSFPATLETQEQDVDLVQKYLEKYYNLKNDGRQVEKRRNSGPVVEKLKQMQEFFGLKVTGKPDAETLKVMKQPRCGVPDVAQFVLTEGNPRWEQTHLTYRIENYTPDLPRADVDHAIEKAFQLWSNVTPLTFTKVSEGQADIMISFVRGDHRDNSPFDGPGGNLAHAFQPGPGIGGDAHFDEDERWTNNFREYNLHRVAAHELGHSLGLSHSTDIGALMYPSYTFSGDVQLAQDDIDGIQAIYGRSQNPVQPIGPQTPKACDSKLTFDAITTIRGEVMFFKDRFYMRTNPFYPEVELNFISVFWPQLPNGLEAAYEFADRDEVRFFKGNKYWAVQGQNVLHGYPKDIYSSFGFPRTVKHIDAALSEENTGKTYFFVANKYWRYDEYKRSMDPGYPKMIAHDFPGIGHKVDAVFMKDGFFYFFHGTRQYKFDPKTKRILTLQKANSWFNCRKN
The data set is described as follows: Inhibition of MMP1.

Data set [5] concerns the target Matrix metalloproteinase-9 (Homo sapiens, UniProt P14780). The data set can be described thus: Inhibition of MMP9.
Data set [6] addresses 72 kDa type IV collagenase (Homo sapiens, UniProt P08253). The data set is described as follows: Inhibition of MMP2.
The nature of data set [7]: Clearance in Sprague-Dawley rat at 5.0 mg/kg, iv. It counts as ADME, organism-based. More on the design: dose 5 mg/kg, route intravenous. To be noted: in vivo. The method, boiled down: (§1)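 Discrete or cassette (n-in-1) dosing, given intravenously and orally. Sprague–Dawley rats received 5.0 mg/kg iv and 8.0 mg/kg po; beagle dogs received 2.0 mg/kg iv and 8.0 mg/kg po. Three animals per dosing group; averaged values reported. AUC is reported in nM h.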

A short description of data set [8]: Oral bioavailability in Sprague-Dawley rat at 8.0 mg/kg. It counts as ADME, organism-based. To be noted: in vivo. The method, boiled down: as §1

SMILES strings stand for the structures. Some results are limits rather than exact numbers.

Sequence of Disintegrin and metalloproteinase domain-containing protein 17 (O77636 whole entry, the tested form may be a part): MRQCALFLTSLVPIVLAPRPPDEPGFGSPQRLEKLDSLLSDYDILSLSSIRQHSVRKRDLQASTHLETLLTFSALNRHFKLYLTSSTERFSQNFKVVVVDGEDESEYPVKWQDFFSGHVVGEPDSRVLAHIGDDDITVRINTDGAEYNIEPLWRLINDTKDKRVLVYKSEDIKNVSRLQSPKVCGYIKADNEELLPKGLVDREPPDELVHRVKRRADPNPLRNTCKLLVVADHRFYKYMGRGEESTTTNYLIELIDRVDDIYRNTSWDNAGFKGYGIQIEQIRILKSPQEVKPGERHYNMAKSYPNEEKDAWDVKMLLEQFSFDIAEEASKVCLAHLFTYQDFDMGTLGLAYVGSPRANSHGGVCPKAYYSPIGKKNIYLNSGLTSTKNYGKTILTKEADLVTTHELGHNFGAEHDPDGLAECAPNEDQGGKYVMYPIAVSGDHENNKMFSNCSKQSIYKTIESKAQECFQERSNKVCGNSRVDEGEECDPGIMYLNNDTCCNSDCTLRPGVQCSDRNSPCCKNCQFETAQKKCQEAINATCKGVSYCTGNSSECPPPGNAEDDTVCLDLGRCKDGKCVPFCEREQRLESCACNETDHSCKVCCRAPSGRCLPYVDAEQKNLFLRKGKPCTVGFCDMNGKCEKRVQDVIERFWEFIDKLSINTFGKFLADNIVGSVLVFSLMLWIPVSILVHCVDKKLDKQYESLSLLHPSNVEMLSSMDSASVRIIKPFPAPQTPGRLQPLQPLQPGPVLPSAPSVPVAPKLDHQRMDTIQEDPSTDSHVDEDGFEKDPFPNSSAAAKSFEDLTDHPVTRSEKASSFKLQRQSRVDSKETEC
Sequence of 72 kDa type IV collagenase (P08253 whole entry): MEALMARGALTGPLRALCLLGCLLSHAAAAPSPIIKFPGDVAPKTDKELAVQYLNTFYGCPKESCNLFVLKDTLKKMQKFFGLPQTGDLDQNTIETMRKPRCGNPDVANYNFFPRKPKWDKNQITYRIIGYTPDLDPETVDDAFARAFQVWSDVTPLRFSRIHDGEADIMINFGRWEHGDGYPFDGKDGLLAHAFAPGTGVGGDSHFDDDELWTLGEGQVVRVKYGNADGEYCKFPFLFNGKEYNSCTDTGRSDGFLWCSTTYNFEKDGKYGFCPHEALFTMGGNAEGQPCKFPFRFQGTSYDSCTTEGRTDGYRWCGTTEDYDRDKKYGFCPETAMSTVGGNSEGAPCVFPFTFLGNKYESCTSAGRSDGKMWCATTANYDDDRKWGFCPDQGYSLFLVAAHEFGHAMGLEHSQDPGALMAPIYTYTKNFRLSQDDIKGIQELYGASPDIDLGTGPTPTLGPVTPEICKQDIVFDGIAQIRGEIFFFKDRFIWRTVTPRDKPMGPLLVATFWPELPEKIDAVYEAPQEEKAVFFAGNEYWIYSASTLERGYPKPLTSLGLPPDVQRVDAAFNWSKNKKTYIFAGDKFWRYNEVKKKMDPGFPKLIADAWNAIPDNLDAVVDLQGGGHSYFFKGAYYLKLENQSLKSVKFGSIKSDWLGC
Sequence of Matrix metalloproteinase-9 (P14780 whole entry): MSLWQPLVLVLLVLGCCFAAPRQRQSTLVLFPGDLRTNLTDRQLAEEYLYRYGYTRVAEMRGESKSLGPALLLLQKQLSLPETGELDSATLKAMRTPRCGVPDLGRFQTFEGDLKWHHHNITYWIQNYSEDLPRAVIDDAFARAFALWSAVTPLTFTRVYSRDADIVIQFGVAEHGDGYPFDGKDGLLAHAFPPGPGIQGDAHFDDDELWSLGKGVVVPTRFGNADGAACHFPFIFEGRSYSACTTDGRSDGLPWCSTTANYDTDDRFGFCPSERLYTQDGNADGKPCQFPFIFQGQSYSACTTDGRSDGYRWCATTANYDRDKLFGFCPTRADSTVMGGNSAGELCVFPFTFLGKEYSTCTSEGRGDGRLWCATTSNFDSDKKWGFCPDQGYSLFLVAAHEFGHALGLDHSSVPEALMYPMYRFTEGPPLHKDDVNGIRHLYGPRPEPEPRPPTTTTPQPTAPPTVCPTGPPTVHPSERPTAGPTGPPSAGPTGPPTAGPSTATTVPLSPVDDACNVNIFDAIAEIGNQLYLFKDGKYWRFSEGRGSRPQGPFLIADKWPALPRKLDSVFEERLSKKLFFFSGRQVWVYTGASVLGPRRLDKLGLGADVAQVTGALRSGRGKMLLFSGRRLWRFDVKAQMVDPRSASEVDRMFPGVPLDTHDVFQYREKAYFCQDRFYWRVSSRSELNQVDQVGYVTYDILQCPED

On to `Cc1nc2ccccc2n1Cc1ccc(C(=O)N[C@@H]2CNC[C@@H]2C(=O)NO)cc1`, for which the IC50 in data set [1] was determined as 0.0026 µM; in data set [3], 0.056 µM. Also, the Papp in data set [2] was 1 nm/s. The Ki in data set [4], in data set [5] and in data set [6] was above 2.13 µM in each case.
Turning to `C#CCN1C[C@H](C(=O)NO)[C@H](NC(=O)c2ccc(Cn3c(C(C)(C)C)nc4ccccc43)cc2)C1`, the IC50 in data set [1] was 0.0023 µM; in data set [3], 0.317 µM. Also, in data set [7], the clearance is 6.8 L/h/kg. Also, the Papp in data set [2] amounted to 4 nm/s. The figures for the Ki in data set [4], in data set [5] and in data set [6] were above 4.95 µM, above 2.13 µM and above 3.33 µM, respectively. For the same compound, in data set [8], the bioavailability was determined as 8%.
Consider `O=C(N[C@@H]1C[C@@]2(CCCO2)C[C@@H]1C(=O)NO)c1ccc(Cn2c(C3CC3)nc3ccccc32)cc1`, for which the values for the IC50 in data set [1] and in data set [3] were 0.0013 µM and 0.042 µM, respectively. The clearance in data set [7] is 1.4 L/h/kg. Also, the Papp in data set [2] is 1 nm/s. Moreover, the Ki in data set [4] was above 4.95 µM; in data set [5], above 2.13 µM; in data set [6] it was above 3.33 µM. Besides, in data set [8], the bioavailability came out at 14%.
For `CC(C)c1nc2ccccc2n1Cc1ccc(C(=O)N[C@@H]2CCOC[C@@H]2C(=O)NO)cc1`, the IC50 came out at 0.0016 µM in data set [1] and 0.105 µM in data set [3]. Also, the clearance in data set [7] was 3.8 L/h/kg. Besides, the Papp in data set [2] amounted to 5 nm/s. Also, the Ki in data set [4] was above 4.95 µM; in data set [5], above 2.13 µM; in data set [6], above 3.33 µM. The bioavailability in data set [8] is 8%.
For the compound `CC(C)(C)c1nc2ccccc2n1Cc1ccc(C(=O)N[C@@H]2C[C@@]3(CCCO3)C[C@@H]2C(=O)NO)cc1`, the IC50 in data set [1] amounted to 0.002 µM; in data set [3] it was 0.252 µM. In addition, the clearance in data set [7] was 2.9 L/h/kg. In addition, the Papp in data set [2] is 14 nm/s. In addition, the Ki was above 4.95 µM in data set [4], above 2.13 µM in data set [5] and above 3.33 µM in data set [6]. Also, in data set [8], the bioavailability is 29%.
As for `C#CCN1C[C@H](C(=O)NO)[C@H](NC(=O)c2ccc(Cn3c(C(C)C)nc4ccccc43)cc2)C1`, the IC50 in data set [1] is 0.0018 µM; in data set [3] it was 0.137 µM. Besides, in data set [7], the clearance was 9.3 L/h/kg. In addition, the Papp in data set [2] was determined as 1 nm/s. In addition, the Ki in data set [4] is above 4.95 µM; in data set [5] it was above 2.13 µM; in data set [6], above 3.33 µM. In addition, the bioavailability in data set [8] came out at 3%.
With `CC(C)(F)c1nc2ccccc2n1Cc1ccc(C(=O)N[C@@H]2CCOC[C@@H]2C(=O)NO)cc1`, the figures for the IC50 in data set [1] and in data set [3] were 0.0022 µM and 0.153 µM, respectively. In data set [7], the clearance was 1.9 L/h/kg. In addition, the Papp in data set [2] was 3 nm/s. The Ki in data set [4] was above 4.95 µM; in data set [5], above 2.13 µM; in data set [6] it was above 3.33 µM. In data set [8], the bioavailability worked out at 36%.
Take `CSc1nc2ccccc2n1Cc1ccc(C(=O)N[C@@H]2CNC[C@@H]2C(=O)NO)cc1`: the figures for the IC50 in data set [1] and in data set [3] were 0.0016 µM and 0.034 µM, respectively. Besides, the Papp in data set [2] stood at 2 nm/s. For the same compound, the Ki in data set [4], in data set [5] and in data set [6] was above 2.13 µM each time.
On to `O=C(N[C@@H]1CCC[C@@H]1C(=O)NO)c1ccc(Cn2c(C3CC3)nc3ccccc32)cc1`, for which the IC50 in data set [1] was found to be 0.0027 µM; in data set [3], 0.054 µM. In data set [7], this compound had a clearance of 1.5 L/h/kg. In addition, the Papp in data set [2] was found to be 20 nm/s. Besides, the Ki in data set [4] is above 4.95 µM; in data set [5], above 2.13 µM; in data set [6], above 3.33 µM. In addition, the bioavailability in data set [8] is 22%.
With `CSc1nc2ccccc2n1Cc1ccc([C@]2(N)CCN([C@H](CC(C)C)C(=O)NO)C2=O)cc1`, the IC50 in data set [1] was determined as 0.0062 µM; in data set [3], 0.316 µM. For the same compound, the Ki was above 4.95 µM in data set [4], 0.934 µM in data set [5] and 0.302 µM in data set [6].
Take `CC(C)c1nc2ccccc2n1Cc1ccc(C(=O)N[C@@H]2CNC[C@@H]2C(=O)NO)cc1`: the results for the IC50 in data set [1] and in data set [3] were 0.0016 µM and 0.064 µM, respectively. For the same compound, the Papp in data set [2] came to 1 nm/s. In addition, the inhibitory constant (Ki) in data set [4], in data set [5] and in data set [6] was above 2.13 µM each time.

The term IC50 denotes the concentration at which inhibition is half-maximal. Higher therefore signals weaker potency in that assay. One may read the Papp as a coefficient for how fast a substance crosses the barrier. As usually defined, the Ki is the dissociation constant of the complex between target and ligand, obtained from inhibition or displacement. High values mean weaker binding, low ones tighter binding. The term clearance denotes a measure of how efficiently the substance is removed, as volume per time. Low readings indicate inefficient removal, high ones efficient removal. In general, bioavailability refers to dose-corrected exposure relative to a reference, in per cent. A lower bioavailability goes with poor availability.
